Data from ChEMBL document CHEMBL3596100, “The synthesis and biological activity of novel anthracenone-pyranones and anthracenone-furans” (Bioorg Med Chem, 2015).
The source made the active and inactive calls.

Tests used:
Type in all cases: functional
A-431 = test: Growth inhibition of human A431 cells after 72 hrs by MTT assay
Method in brief: (§1)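 Cells kept in DMEM with 10% FBS, glutamine, penicillin/streptomycin at 37 °C, 5% CO2; plated in duplicate at 2500–4000 cells/well, dosed 24 h later during log growth. After 72 h drug exposure, MTT read at 540 nm. […] Assays in triplicate, standard error reported.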

MCF7 = test: Growth inhibition of human MCF7 cells after 72 hrs by MTT assay; method in brief: as §1
A2780 = test: Growth inhibition of human A2780 cells after 72 hrs by MTT assay; method in brief: as §1
U-87MG ATCC = test: Growth inhibition of human U87 cells after 72 hrs by MTT assay; method in brief: as §1
SMA = test: Growth inhibition of mouse SMA cells after 72 hrs by MTT assay; method in brief: as §1
NCI-H460 = test: Growth inhibition of human H460 cells after 72 hrs by MTT assay; method in brief: as §1
MIA = test: Growth inhibition of human MIA cells after 72 hrs by MTT assay; method in brief: as §1
HT-29 = test: Growth inhibition of human HT-29 cells after 72 hrs by MTT assay; method in brief: as §1
BE(2)-C = test: Growth inhibition of human BE(2)-C cells after 72 hrs by MTT assay; method in brief: as §1
DU-145 = test: Growth inhibition of human DU145 cells after 72 hrs by MTT assay; method in brief: as §1
SJ-G2 = test: Growth inhibition of human SJ-G2 cells after 72 hrs by MTT assay; method in brief: as §1

Measured: growth inhibition (GI)

Cc1cc2c(c3oc(-c4ccccc4)cc13)C(=O)c1c(O)cccc1C2=O
active: A-431 | MCF7 | A2780 | U-87MG ATCC | SMA | NCI-H460 | MIA | HT-29 | BE(2)-C

Cc1cc2c(c3oc(C(=O)c4ccccc4)cc13)C(=O)c1c(O)cccc1C2=O
active: A-431 | MCF7 | A2780 | U-87MG ATCC | SMA | NCI-H460 | MIA | HT-29 | BE(2)-C

CCCc1cc2c(C)cc3c(c2oc1=O)C(=O)c1c(OC(C)C)cccc1C3=O
active: A-431 | MCF7 | DU-145 | A2780 | U-87MG ATCC | SMA | SJ-G2 | NCI-H460 | MIA | HT-29 | BE(2)-C

Cc1cc2c(c3oc(-c4ccccc4)cc(=O)c13)C(=O)c1c(O)cccc1C2=O
active: A-431 | MCF7 | DU-145 | A2780 | U-87MG ATCC | SMA | NCI-H460 | MIA | HT-29 | BE(2)-C

Cc1cc2c(c3oc(=O)c(-c4ccccc4)cc13)C(=O)c1c(OC(C)C)cccc1C2=O
active: A-431 | MCF7 | DU-145 | A2780 | U-87MG ATCC | SMA | SJ-G2 | NCI-H460 | MIA | HT-29 | BE(2)-C

Cc1cc2c(c3oc(=O)c(CCCC#N)cc13)C(=O)c1c(OC(C)C)cccc1C2=O
active: A-431 | MCF7 | DU-145 | A2780 | U-87MG ATCC | SMA | SJ-G2 | NCI-H460 | MIA | HT-29 | BE(2)-C

CCCCc1cc2c(C)cc3c(c2oc1=O)C(=O)c1c(OC(C)C)cccc1C3=O
active: A-431 | MCF7 | DU-145 | A2780 | U-87MG ATCC | SMA | SJ-G2 | NCI-H460 | MIA | HT-29 | BE(2)-C
